Measured values from different studies.
Target: Discoidin domain-containing receptor 2 (DDR2, Homo sapiens, UniProt Q16832)
Sequence (Q16832 1-855, as in one of the studies): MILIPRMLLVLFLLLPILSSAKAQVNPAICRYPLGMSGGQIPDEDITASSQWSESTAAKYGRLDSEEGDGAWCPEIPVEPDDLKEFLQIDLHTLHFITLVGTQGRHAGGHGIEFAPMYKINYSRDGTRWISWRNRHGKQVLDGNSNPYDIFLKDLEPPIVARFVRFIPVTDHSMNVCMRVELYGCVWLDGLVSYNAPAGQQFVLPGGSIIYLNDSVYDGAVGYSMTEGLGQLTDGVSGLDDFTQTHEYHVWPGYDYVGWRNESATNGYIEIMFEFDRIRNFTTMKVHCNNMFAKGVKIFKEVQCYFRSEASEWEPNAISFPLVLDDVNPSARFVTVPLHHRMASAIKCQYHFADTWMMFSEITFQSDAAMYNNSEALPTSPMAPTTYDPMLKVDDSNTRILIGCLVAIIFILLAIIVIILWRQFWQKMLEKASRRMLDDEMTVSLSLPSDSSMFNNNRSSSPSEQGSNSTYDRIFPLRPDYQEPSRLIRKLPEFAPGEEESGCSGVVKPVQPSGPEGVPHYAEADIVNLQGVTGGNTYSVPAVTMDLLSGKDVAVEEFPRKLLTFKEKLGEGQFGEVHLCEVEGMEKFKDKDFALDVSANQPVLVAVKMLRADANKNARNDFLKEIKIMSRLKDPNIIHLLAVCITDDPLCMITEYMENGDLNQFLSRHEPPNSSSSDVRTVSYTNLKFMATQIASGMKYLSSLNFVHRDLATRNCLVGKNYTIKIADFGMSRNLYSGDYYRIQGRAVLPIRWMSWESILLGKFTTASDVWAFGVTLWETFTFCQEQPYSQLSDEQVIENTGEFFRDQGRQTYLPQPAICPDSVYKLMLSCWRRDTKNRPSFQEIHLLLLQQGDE

SMILES	effect on	technique	tested at	remaining binding [%]
CC(=O)C1=C(C)N(c2cccc(C(F)(F)F)c2)C(=O)N[C@@H]1c1ccc(C#N)nc1	cell-free assay	competition with immobilised ligand	1 µM	87.6
c1cnn2ncc(-c3ccnc(N4CCC45COC5)n3)c2c1	binding		1 µM	83
O=C(c1ccc(Nc2ncc(Cl)c(-c3ccc(Cl)s3)n2)cc1)N1CCC(N2CCCC2)CC1	binding	competition with immobilised ligand	1 µM	33
CN(C)c1nccc(-c2cnc3ncccn23)n1	binding		1 µM	84
O=C(N[C@H]1CCCCC/C=C\C2C[C@@]2(C(=O)O)NC(=O)[C@@H]2C[C@@H](Oc3ccncc3)CN2C1=O)OC1CCCC1 (some centres unmarked)	cell-free assay	competition with immobilised ligand	1 µM	100
C[C@@H]1CCN(c2nccc(-c3cnn4ncccc34)n2)C1	binding		1 µM	66
O=C(c1ccc(Nc2ncc(Cl)c(-c3cc4ccccc4s3)n2)cc1)N1CCC(N2CCCC2)CC1	binding	competition with immobilised ligand	1 µM	23
COc1ncc2cc3ccccc3nc2c1C#N	cell-free assay	competition with immobilised ligand	5 µM	94
C=CC(=O)N1CCC(C(=O)NCC(=O)N2CCN(c3nc(-c4cnc(N)nc4C(F)F)nc(N4CCOCC4)n3)CC2)CC1	binding	competition with immobilised ligand	1 µM	83
CN(C)c1nccc(-c2cnn3ncccc23)n1	binding		1 µM	100
O=C(Nc1c[nH]nc1C(=O)NC1CCNCC1)c1cc(F)cc(F)c1	binding	competition with immobilised ligand	1 µM	94
FC(F)(F)Oc1cccc(-c2cnc3ccc(-c4ccncc4)nn23)c1	cell-free assay	competition with immobilised ligand	5 µM	55
O=C(Nc1cccnn1)N1CCC(=Cc2cccc(Oc3ccc(C(F)(F)F)cn3)c2)CC1	cell-free assay	competition with immobilised ligand	1 µM	100
COc1cnc(Nc2cccc(S(N)(=O)=O)c2)nc1N1CCN(c2ccccc2)CC1	binding	competition with immobilised ligand	1 µM	66
Nc1cnc(N2CCc3cc(S(=O)(=O)Nc4c(F)cc(Cl)cc4F)cc(N4CCCC4=O)c32)nc1	cell-free assay	competition with immobilised ligand	1 µM	100
N[C@@H]1CCN(c2nccc(-c3cnn4ncccc34)n2)C1	binding		1 µM	100
Cn1nc(C(F)(F)F)cc1-c1cnc(N2CCc3cc(S(=O)(=O)Nc4c(F)cc(Cl)cc4F)cc(N4CCCC4=O)c32)nc1	cell-free assay	competition with immobilised ligand	1 µM	80
O=C(NCCCN1CCOCC1)c1ccc(Nc2ncc(Cl)c(-c3ccc(Cl)s3)n2)cc1	binding	competition with immobilised ligand	1 µM	61
CN(C)CC#Cc1ccc(OCCCc2sc(N3CCc4cccc(C(=O)Nc5nc6ccccc6s5)c4C3)nc2C(=O)O)c(F)c1	cell-free assay	competition with immobilised ligand	1 µM	83
Cc1cnn2ncc(-c3ccnc(N(C)C)n3)c2c1	binding		1 µM	69
